Data published in ChEMBL document CHEMBL1123261, “Comparative antiaggregatory activity in human platelets of a benzopyranone aci-reductone, clofibric acid, and a 2,3-dihydrobenzofuran analogue” (J Med Chem, 1986).

Columns and labels:
Type in all cases: functional, organism-based
Homo sapiens [1] = species: Homo sapiens; assay: Compound was tested for the inhibitory activity against human platelet aggregation by adenosine -Diphosphate (ADP (1-5 uM))
How it was run: (§1)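 Human platelet-rich plasma, count adjusted to 3 × 10^8/mL. Turbidometric (Born) aggregometry. Inhibitor added 1 min before inducer, which was used at the minimum level giving maximal aggregation. IC50 taken from change in light-transmittance amplitude after 6 min for ADP (secondary aggregation only) and 4 min for AA and U46619. U46619 samples contained aspirin 1 mM. Mean ± SEM, three to nine donors.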

Homo sapiens [2] = species: Homo sapiens; assay: Compound was tested for the inhibitory activity against serotonin secretion by adenosine -Diphosphate (ADP (1-5 uM)).
How it was run: (§2)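 Human platelet-rich plasma (3 × 10^8/mL) prelabeled with [14C]serotonin. Inhibitor added 1 min before the inducer: ADP 1–5 μM, AA 0.2–1 mM, or U46619 0.3 μM with aspirin 1 mM. Dense-granule secretion measured as release of radioactivity. Mean IC50 ± SEM, three to nine donors.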

Homo sapiens [3] = species: Homo sapiens; assay: Compound was tested for the inhibitory activity against serotonin secretion by U-46,619 (0.3 uM) + Aspirin (ASA, 1 mM).; how it was run: as §2
Homo sapiens [4] = species: Homo sapiens; assay: Compound was tested for the inhibitory activity against serotonin secretion by arachidonic acid (AA (0.1-1 mM)).; conditions: in the assay text read “AA (0.2-1 mM)” for “AA (0.1-1 mM)”; how it was run: as §2
Homo sapiens [5] = species: Homo sapiens; assay: Compound was tested for the inhibitory activity against human platelet aggregation by arachidonic acid (AA (0.1-1 mM)).; conditions: in the assay text read “AA (0.2-1 mM)” for “AA (0.1-1 mM)”; how it was run: as §1
Homo sapiens [6] = species: Homo sapiens; assay: Compound was tested for the inhibitory activity against human platelet aggregation by U46,619 (0.3 uM) + Aspirin (ASA, 1 mM).; how it was run: as §1
Homo sapiens [7] = species: Homo sapiens; assay: Compound was tested for the inhibitory activity against serotonin secretion by adenosine -Diphosphate (ADP (1-5 uM)); how it was run: as §2

Row | IC50 (Homo sapiens [1]) [µM] | IC50 (Homo sapiens [2]) [µM] | IC50 (Homo sapiens [3]) [µM] | IC50 (Homo sapiens [4]) [µM] | IC50 (Homo sapiens [5]) [µM] | IC50 (Homo sapiens [6]) [µM] | IC50 (Homo sapiens [7]) [µM] | SMILES
1 | 533 | 419 | 1440 | 1010 | 851 | 1480 |  | O=C(O)C1Cc2cc(Cl)ccc2O1 (stereo not given)
2 | 363 |  | 2380 | 814 | 739 | 1510 | 466 | O=c1c(O)c(O)oc2ccc(Cl)cc12
3 |  |  |  | > 3430 | > 3070 | > 4000 |  | CC(C)(Oc1ccc(Cl)cc1)C(=O)O [CLOFIBRIC ACID]
